Assay results: ChEMBL document CHEMBL1137633, “2,N6-disubstituted adenosine analogs with antitrypanosomal and antimalarial activities” (Antimicrob Agents Chemother, 2007)
Calls of active or inactive are those of the source. The calls are words filed in the database; no cut-off is given here.

Tests used:
Plasmodium falciparum = test: Antiplasmodial activity against chloroquine and pyrimethamine-resistant Plasmodium falciparum K1 […] by reporter dye assay; assay type: functional, organism-based
[1] = test system: Trypanosoma brucei rhodesiense; test: Trypanocidal activity against Trypanosoma brucei rhodesiense STIB 900 […] by reporter dye assay; assay type: functional, organism-based
Trypanosoma cruzi = test: Trypanocidal activity against Trypanosoma cruzi Tulahuen C4 trypomastigotes infected in mouse macrophage by reporter dye assay; assay type: functional, organism-based
Leishmania donovani = test: Antileishmanial activity against Leishmania donovani MHOMET-67/L82 amastigotes infected in mouse macrophage by reporter dye assay; assay type: functional, organism-based
L6 = test: Cytotoxicity against rat L6 cells; assay type: cell-based
Leishmania major = test: Biphasic antileishmanial activity against Leishmania major promastigotes by alamar blue fluorescent dye assay; assay type: functional, organism-based
[2] = test system: Trypanosoma brucei brucei; test: Inhibition of Trypanosoma brucei brucei 427 P1 transporter-mediated [3H]adenosine uptake by fluid scintillation counting in presence of 100 uM adenine
[3] = Inhibition of Trypanosoma brucei brucei 427 P2 transporter-mediated [3H]adenosine uptake by fluid scintillation counting in presence of 100 uM inosine
[4] = Cytotoxicity against HEK293T cells after 16 hrs by alamar blue staining; assay type: cell-based; conditions: Homo sapiens, HEK-293T
Summary of the method: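 HEK 293T cells were seeded at 3×10^4/well in DMEM with 10% newborn bovine serum, 2 mM L-glutamax and 1% penicillin-streptomycin, and left to adhere for 3 h at 37°C under 5% CO2. Medium with serial drug dilutions (500 to 0.24 μM in the added medium) was then given for 16 h. Resazurin followed for a further 24 h, read by fluorescence (ex 530/em 590 nm). IC50 values came from ≥3 independent experiments.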

SMILES	IC50 (Plasmodium falciparum) [µM]	IC50 [1] [µM]	IC50 (Trypanosoma cruzi) [µM]	IC50 (Leishmania donovani) [µM]	IC50 (L6) [µM]	IC50 (Leishmania major) [µM]	inhibition [2]	Ki [3] [µM]	IC50 [4] [µM]
OC[C@H]1O[C@@H](n2cnc3c(NC4CCCCC4)nc(NC4CCCCC4)nc32)[C@H](O)[C@@H]1O	9.62	7.26							
CCCCCNc1nc(NCCCCC)c2ncn([C@@H]3O[C@H](CO)[C@@H](O)[C@H]3O)c2n1	> 10	6.47	< 30	< 30	> 200				
OC[C@H]1O[C@@H](n2cnc3c(NC4CCCC4)nc(NCCc4cnc[nH]4)nc32)[C@H](O)[C@@H]1O	> 10	37.8	< 30	< 30					
OC[C@H]1O[C@@H](n2cnc3c(Nc4ccccc4)nc(NCCc4cnc[nH]4)nc32)[C@H](O)[C@@H]1O	> 10	76.3	< 30	< 30					
OC[C@H]1O[C@@H](n2cnc3c(NCCC(c4ccccc4)c4ccccc4)nc(NC4CCCC4)nc32)[C@H](O)[C@@H]1O	3.28	8	< 30	< 30					
N=C(N)c1ccc(OCCCCCOc2ccc(C(=N)N)cc2)cc1 [PENTAMIDINE]						3.52			
Nc1nc(N)nc(Nc2ccc([As]3SCC(CO)S3)cc2)n1 (centres undefined) [MELARSOPROL]		0.0056	< 30	< 30					
OC[C@H]1O[C@@H](n2cnc3c(NCc4cccc(I)c4)nc(NCCOCc4ccccc4)nc32)[C@H](O)[C@@H]1O	> 10	27	< 30	< 30					
Nc1ncnc2c1ncn2[C@H]1C[C@H](O)[C@@H](CO)O1 [DEOXYADENOSINE]							inactive	0.23	
OC[C@H]1O[C@@H](n2cnc3c(NCc4cccc(I)c4)nc(NCCc4cnc[nH]4)nc32)[C@H](O)[C@@H]1O	> 10	42.9	< 30	< 30					
OC[C@H]1O[C@@H](n2cnc3c(NC4CCCCC4)nc(NC4CCCC4)nc32)[C@H](O)[C@@H]1O	> 10	0.71							> 500
COc1nc(NC2CCCC2)c2ncn([C@@H]3O[C@H](CO)[C@@H](O)[C@H]3O)c2n1	> 10	32.9	< 30	< 30	51.6				
COc1nc(Nc2ccccc2)c2ncn([C@@H]3O[C@H](CO)[C@@H](O)[C@H]3O)c2n1	> 10	83.3	< 30	< 30					
OC(c1cc(C(F)(F)F)nc2c(C(F)(F)F)cccc12)C1CCCCN1 (centres undefined) [MEFLOQUINE]			< 30	< 30	4.76				
OC[C@H]1O[C@@H](n2cnc3c(N4CCCCC4)nc(N4CCCCC4)nc32)[C@H](O)[C@@H]1O	> 10	87.2							
OC[C@H]1O[C@@H](n2cnc3c(NC4CCCCCC4)nc(NC4CCCC4)nc32)[C@H](O)[C@@H]1O	8.95	0.71							> 500
OC[C@H]1O[C@@H](n2cnc3c(Nc4ccccc4)nc(NCCC4CNc5ccccc54)nc32)[C@H](O)[C@@H]1O (some centres undefined)	5.55	18.8	< 30	< 30	13.2				
COc1nc(NCc2cccc(I)c2)c2ncn([C@@H]3O[C@H](CO)[C@@H](O)[C@H]3O)c2n1	> 10	26.7	< 30	< 30					
OC[C@H]1O[C@@H](n2cnc3c(NCCC4CNc5ccccc54)nc(NCCC4CNc5ccccc54)nc32)[C@H](O)[C@@H]1O (some centres undefined)	2.46	26.5							
OC[C@H]1O[C@@H](n2cnc3c(NCc4cccc(I)c4)nc(NC4CCCC4)nc32)[C@H](O)[C@@H]1O	> 10	5.44	< 30	< 30	51.7				
OC[C@H]1O[C@@H](n2cnc3c(NC4CCCC4)nc(NCCC4CNc5ccccc54)nc32)[C@H](O)[C@@H]1O (some centres undefined)	> 10	20.8	< 30	< 30	48.4				
CCCNc1nc(NCCc2ccccc2)c2ncn([C@@H]3O[C@H](CO)[C@@H](O)[C@H]3O)c2n1	> 10	14.2	< 30	< 30	> 200				
OC[C@H]1O[C@@H](n2cnc3c(Nc4ccccc4)nc(NCCOCc4ccccc4)nc32)[C@H](O)[C@@H]1O	7.38	8.43	< 30	< 30	53.8				
